From ChEMBL document CHEMBL5712071, “BET bromodomain protein inhibition is a therapeutic option for medulloblastoma” (Oncotarget, 2013)
pIC50: −log10 of the molar value. Calls of active or inactive are those of the source. The calls are words filed in the database; no cut-off is given here.

Legend:
UW228 [1] = test: Anti-proliferative activity against human UW228 cells assessed as reduction in cell viability incubated for 48 hrs by MTT assay; format: functional, cell-based; settings: UW228, 48 h
Outline: (§1)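 Cells seeded in triplicate at 2 × 10^3 per well and allowed to adhere for 24h. JQ1 was given as serial dilutions in full medium, 1nM-6µM, from a 10 mM DMSO stock. Viability was read by MTT at each time point and IC50 derived from dose-response curves. Culture media were RPMI 1640/10% FCS for HD-MB3 (plus 1% NEAA), ONS-76, Daoy and UW-228, and EMEM/10% FCS for D-283 and D-341.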

ONS-76 [2] = test: Antiproliferative activity against human ONS-76 cells at 500 nM incubated for 72 hrs by BrdU ELISA method; format: functional, cell-based
Outline: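 Cells seeded in triplicate at 2 × 10^3 per well with 24h adherence, then treated with 500 nM JQ1 or DMSO control for 72h. Proliferation was measured by BrdU incorporation ELISA. Experiments were run independently at least 3 times.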

[3] = target: Bromodomain-containing protein 4 (Homo sapiens) (UniProt O60885); settings: HD-MB03, dose 500.0 nM, time 96.0 hrs
UW228 [4] = test: Anti-proliferative activity against human UW228 cells assessed as reduction in cell viability incubated for 120 hrs by MTT assay; format: functional, cell-based; settings: UW228, 120 h; outline: as §1
[5] = target: Bromodomain-containing protein 4 (Homo sapiens) (UniProt O60885); settings: HD-MB03, dose 500.0 nM, time 24.0 hrs
HD-MB03 [6] = test: Antitumor activity against human HD-MB03 cells xenografted in female athymic (nu/nu) mouse assessed as reduction in tumor volume at 50 mg/kg, ip measured form days 4 to 14 days relative to untreated control; format: functional, organism-based; settings: time 4-14 day
Outline: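 Female athymic nu/nu mice, 4 weeks old, received 2 × 10^7 HD-MB3 cells in Matrigel subcutaneously in the left flank. At 150–200 mm3 they were randomised, n=7 per group, to JQ1 50 mg/kg ip daily or vehicle for 28 days or until tumours exceeded 1000 mm3. Calipers were used, with volume = (breadth × length × height)/2. Time to 1000 mm3 was analysed by Kaplan-Meier.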

ONS-76 [7] = test: Anti-proliferative activity against human ONS-76 cells assessed as reduction in cell viability incubated for 96 hrs by MTT assay; format: functional, cell-based; settings: ONS-76, 96 h; outline: as §1
[8] = target: Bromodomain-containing protein 4 (Homo sapiens) (UniProt O60885); settings: ONS-76, dose 500.0 nM, time 72.0 hrs
[9] = target: Bromodomain-containing protein 4 (Homo sapiens) (UniProt O60885); settings: D341 cell line, dose 500.0 nM, time 72.0 hrs
[10] = target: Bromodomain-containing protein 4 (Homo sapiens) (UniProt O60885); settings: Daoy, dose 500.0 nM, time 24.0 hrs
D341 cell line [11] = test: Anti-proliferative activity against human D341 cells assessed as reduction in cell viability incubated for 120 hrs by MTT assay; format: functional, cell-based; settings: D341, 120 h; outline: as §1
D341 cell line [12] = test: Anti-proliferative activity against human D341 cells assessed as reduction in cell viability incubated for 72 hrs by MTT assay; format: functional, cell-based; settings: D341, 72 h; outline: as §1
ONS-76 [13] = test: Induction of senescence in human ONS-76 cells assessed as increase in population of cells in G1 phase at 500 nM incubated for 72 hrs by fluorometric SA-beta-gal activity assay; format: functional, cell-based
Outline: (§2)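 Senescence read as fluorometric SA-β-gal activity. Cells seeded 2 × 10^3 per well in triplicate and allowed 24h to adhere, then exposed to 500 nM JQ1 or DMSO control for 72h. Assayed per kit protocol. Experiments repeated at least 3 times.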

[14] = target: Bromodomain-containing protein 4 (Homo sapiens) (UniProt O60885); settings: ONS-76, dose 500.0 nM, time 24.0 hrs
Mus musculus = test: […] of cell proliferation in female athymic (nu/nu) mouse xenografted with human HD-MB03 cells as reduction in number of proliferating cells in tumor at 50 mg/kg, ip administered at 0, 12, 24 and 36 hrs over 2-day course by immunostaining and hematoxylin-eosin staining; format: functional, organism-based
Outline: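 HD-MB3 cells in Matrigel (2 × 10^7) injected subcutaneously into the left flank of 4-week-old female nu/nu mice. Given JQ1 50 mg/kg i.p. or DMSO vehicle at 0, 12, 24 and 36h; killed 4h after the last dose. Fixed 5 µm tumour sections underwent pH 6.0 retrieval and Ki67 (1:25) immunostaining with H&E; positive cells quantified, 3 tumours per group.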

Daoy [15] = test: Anti-proliferative activity against human Daoy cells assessed as reduction in cell viability incubated for 48 hrs by MTT assay; format: functional, cell-based; outline: as §1
[16] = target: Bromodomain-containing protein 4 (Homo sapiens) (UniProt O60885); settings: UW228, dose 500.0 nM, time 24.0 hrs
[17] = target: Bromodomain-containing protein 4 (Homo sapiens) (UniProt O60885); settings: UW228, dose 500.0 nM, time 72.0 hrs
[18] = target: Bromodomain-containing protein 4 (Homo sapiens) (UniProt O60885); settings: D283 Med, dose 500.0 nM, time 72.0 hrs
UW228 [19] = test: Anti-proliferative activity against human UW228 cells assessed as reduction in cell viability incubated for 96 hrs by MTT assay; format: functional, cell-based; settings: UW228, 96 h; outline: as §1
[20] = target: Bromodomain-containing protein 4 (Homo sapiens) (UniProt O60885); settings: HD-MB03, dose 500.0 nM, time 72.0 hrs
HD-MB03 [21] = test: Induction of apoptosis in human HD-MB03 cells assessed as increase in population of cells in G1 phase at 500 nM incubated for 72 hrs by ELISA; format: functional, cell-based
HD-MB03 [22] = test: Induction of apoptosis in human HD-MB03 cells assessed as increase in population of cells in sub-G1 phase at 500 nM incubated for 72 hrs by ELISA; format: functional, cell-based
HD-MB03 [23] = test: Induction of senescence in human HD-MB03 cells assessed as increase in population of cells in G1 phase at 500 nM incubated for 72 hrs by fluorometric SA-beta-gal activity assay; format: functional, cell-based; outline: as §2
HD-MB03 [24] = test: Anti-proliferative activity against human HD-MB03 cells assessed as reduction in cell viability incubated for 72 hrs by MTT assay; format: functional, cell-based; settings: HD-MB03, 72 h; outline: as §1
UW228 [25] = test: Induction of apoptosis in human UW228 cells assessed as increase in population of cells in G1 phase at 500 nM incubated for 72 hrs by ELISA; format: functional, cell-based
Daoy [26] = test: Induction of senescence in human Daoy cells assessed as increase in population of cells in G1 phase at 500 nM incubated for 72 hrs by fluorometric SA-beta-gal activity assay; format: functional, cell-based; outline: as §2
D341 cell line [27] = test: Induction of senescence in human D341 cells assessed as increase in population of cells in G1 phase at 500 nM incubated for 72 hrs by fluorometric SA-beta-gal activity assay; format: functional, cell-based; outline: as §2

Cc1sc2c(c1C)C(c1ccc(Cl)cc1)=N[C@@H](CC(=O)OC(C)(C)C)c1nnc(C)n1-2
pIC50 (UW228 [1]): < 6.00
Activity (ONS-76 [2]): Active
inhibition [3]: inactive
pIC50 (UW228 [4]): 6.05
inhibition [5]: > 80%
Activity (HD-MB03 [6]): Active
pIC50 (ONS-76 [7]): 6.76
inhibition [8]: Active
inhibition [9]: Active
inhibition [10]: Active
pIC50 (D341 cell line [11]): 6.57
pIC50 (D341 cell line [12]): 6.61
Activity (ONS-76 [13]): Active
inhibition [14]: Active
Activity (Mus musculus): Active
pIC50 (Daoy [15]): < 6.00
inhibition [16]: Active
inhibition [17]: Active
inhibition [18]: Active
pIC50 (UW228 [19]): < 6.00
inhibition [20]: Active
Activity (HD-MB03 [21]): Active
Activity (HD-MB03 [22]): Active
Activity (HD-MB03 [23]): Active
pIC50 (HD-MB03 [24]): 7.11
Activity (UW228 [25]): Active
Activity (Daoy [26]): Active
Activity (D341 cell line [27]): Active
